Records with an inconclusive call do not appear. The source made the active and inactive calls.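 The calls were made as follows, unless noted: active = RAM network inhibition above 8.4% in each of two replicates, 3 SD over the compound average; inconclusive = above 8.4% inhibition in only one replicate; inactive = 8.4% inhibition or less in each replicate.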
How the values were obtained:
[1] = OD615 S. cerevisiae growth inhibition, permissive medium, pilot counter-assay, permissive growth control for S. cerevisiae lifespan shortening project (AID 705;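 active = growth inhibition above 25% in both replicates, a cutoff set 3 SD above the mean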); details: OD615, 24 h, at 10 µM, hits give high values
In short: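 assay system = Saccharomyces cerevisiae strain carrying genetically modified DeaD replicative-lifespan system | medium = SC raffinose/galactose permissive medium | dosing = 10 µM single dose, 0.25% DMSO | schedule = 24 h compound exposure at 30 °C after 4 h pre-growth | measured by = OD at 615 nm | read-out basis = growth inhibition from lowered OD615 after 24 h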

[2] = Restrictive medium S. cerevisiae growth inhibition, OD615, pilot screen of yeast lifespan reduction project, restrictive growth control (AID 706;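 active = growth inhibition above a set limit, 3 SD over mean compound inhibition, in both replicates, cut at about 43% in these data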;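 also: modified DeaD lifespan yeast strain shifted to restrictive glucose medium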); details: OD615, 48 h, at 10 µM, hits give high values
In short: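 Buffer or medium: CSMM-D glucose medium. Material: genetically modified Saccharomyces cerevisiae, DeaD replicative lifespan assay strain. Times: 48 h compound exposure at 30 °C. Measured by: optical density at 615 nm.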

[3] = viability gain of MRP-1-high H69AR cells under doxorubicin, pilot screen, MRP-1 activator project, CellTiter-Glo, duplicate (AID 807;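 active = viability increase at or above a cutoff of the median across tested compounds plus 3 SD, cut at about 8.5% in these data, passing the limit was not always enough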;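 also: compound pretreatment 18-22 h then 72 h combined with doxorubicin; 0% = doxorubicin alone and 100% = vehicle without doxorubicin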); details: H69AR viability with doxorubicin, CellTiter-Glo luminescence; at 10 µM; hits give high values
[4] = growth suppression of beta-catenin knockout HCT116, pilot screen, human colon tumor cells (AID 823;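 active = cell viability at or below a set limit in both duplicate runs, the limit being the all-compound median minus 4 SD, cut at about 23% in these data, passing the limit was not always enough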;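 also: 0% = wells killed by 20 µM Hyamine and 100% = untreated DMSO cell wells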); details: CellTiter-Glo, 60 h, at 10 µM, hits give low values
[5] = inhibitors of the yeast RAM network, pilot screen, dse1pr::URA3 reporter, 5-FOA selection (AID 869;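 active = inhibition over a set limit, the all-compound mean plus 3 SD, in both replicate runs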;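 also: 0% = DMSO wells with no growth and 100% = 10 µM 1-NA-PP1 with full growth; RAM network block rescues cells from 5-FOA so hits raise OD615 growth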); details: S. cerevisiae dse1pr::URA3 5-FOA growth, OD615, 2 d; at 10 µM; hits give high values; strain carries analog-sensitive mutant Cbk1 kinase
[6] = RAM signaling pathway blockade in yeast – S. cerevisiae, Pdr1DBD-CYC8 efflux-inhibited sensitized strain, primary screen (AID 1298);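 also: 0% = DMSO untreated cells without growth and 100% = 10 µM 1-NA-PP1 full growth; higher means more yeast growth rescued from 5-FOA killing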; details: S. cerevisiae cbk1-as DSE1-URA3 strain, 5-FOA growth OD615, 2 d; at 50 µM; hits give high values

CN1CCc2c(sc3nc(SCC(N)=O)n(-c4ccccc4)c(=O)c23)C1
inactive: growth inhibition [1] -17.8% | growth inhibition [2] 9.25% | viability increase [3] -0.53% | viability [4] 84.3% | inhibition [5] 4.08% | RAM network inhibition [6] 3.54%

O=C(NCc1ccc(N2CCCC2=O)cc1)c1cn(CCc2ccccc2)nn1
inactive: growth inhibition [1] -5.88% | growth inhibition [2] -13.3% | viability increase [3] 1.6% | viability [4] 95.1% | inhibition [5] 1.7% | RAM network inhibition [6] 7.58%

O=C(NCc1nc2ccccc2[nH]1)c1ccc(S(=O)(=O)N2CCOCC2)cc1
inactive: growth inhibition [1] -9.52% | growth inhibition [2] -0.75% | viability increase [3] -2.83% | viability [4] 85.8% | inhibition [5] 1.77% | RAM network inhibition [6] 3.06%

CC1CCc2sc3nc(N4CCN(CCO)CC4)n4ncnc4c3c2C1 (centres undefined)
inactive: growth inhibition [1] -9.92% | growth inhibition [2] 7.57% | viability increase [3] -7.82% | viability [4] 73.3% | inhibition [5] 0.655% | RAM network inhibition [6] 5.04%

CC1(C)Cc2nc(-c3ccccc3)n3cnnc3c2CO1
inactive: growth inhibition [1] -8.06% | growth inhibition [2] -4.3% | viability increase [3] -1.77% | viability [4] 102% | inhibition [5] 0.36% | RAM network inhibition [6] 4.42%

CC1(C)SCC(C(=O)O)N1C=O (centres undefined)
inactive: growth inhibition [1] -16% | growth inhibition [2] -6.9% | viability increase [3] -0.04% | viability [4] 105% | inhibition [5] 1.66% | RAM network inhibition [6] 2.9%

COc1ccc(-c2cc3ccccc3n2CC(O)Cn2nc(C)cc2C)cc1 (centres undefined)
inactive: growth inhibition [1] -6.15% | growth inhibition [2] 12.6% | viability increase [3] -4.13% | viability [4] 69.5% | inhibition [5] 0.2% | RAM network inhibition [6] 7.69%

CCCn1cc(S(=O)(=O)CC(=O)Nc2ccc(OCC)cc2)c2ccccc21
inactive: growth inhibition [1] 1.42% | growth inhibition [2] 3.91% | viability increase [3] -4.37% | viability [4] 84.7% | inhibition [5] 1.41% | RAM network inhibition [6] 6.49%

CCOC(=O)C1=C(N)OC2=C(C(=O)CCC2)C1c1cccnc1 (centres undefined)
inactive: growth inhibition [1] -6.66% | growth inhibition [2] 4.47% | viability increase [3] -2.49% | viability [4] 104% | inhibition [5] 1.22% | RAM network inhibition [6] 2.44%

OC(COCc1cccs1)CN1CCN(c2ccccn2)CC1 (centres undefined)
inactive: growth inhibition [1] -19.5% | growth inhibition [2] -7.78% | viability increase [3] -1.3% | viability [4] 101% | inhibition [5] 2.32% | RAM network inhibition [6] 4.89%

CCCc1[nH]nc2c1C(C1CC=CCC1)C(C#N)=C(N)O2 (centres undefined)
active: viability [4] 11.9%
inactive: growth inhibition [1] 4.52% | growth inhibition [2] 6.39% | viability increase [3] -6.94% | inhibition [5] -0.015% | RAM network inhibition [6] 1.22%

Cc1ccc(S(=O)(=O)c2nc(-c3ccc(F)cc3)oc2SCC(N)=O)cc1
inactive: growth inhibition [1] -20.8% | growth inhibition [2] 0.745% | viability increase [3] -2.75% | viability [4] 100% | inhibition [5] 1.27% | RAM network inhibition [6] 1.2%

Cc1c(C(=O)NCC2COc3ccccc3O2)oc2ccc(S(=O)(=O)N3CCOCC3)cc12 (centres undefined)
inactive: growth inhibition [1] -22% | growth inhibition [2] -8.28% | viability increase [3] -2.13% | viability [4] 42.2% | inhibition [5] 3.01% | RAM network inhibition [6] 6.17%

CCn1c(=O)cc(C(=O)OC)sc1=Nc1ccc(F)c(F)c1
active: viability [4] 18.6%
inactive: growth inhibition [1] 1.93% | growth inhibition [2] -8.74% | viability increase [3] -8.26% | inhibition [5] 1.11% | RAM network inhibition [6] 7.21%

COC(=O)c1ccc(NCC(=O)c2ccccc2)cc1
inactive: growth inhibition [1] -7.25% | growth inhibition [2] -4.05% | viability increase [3] -4.87% | viability [4] 99.3% | inhibition [5] 1.83% | RAM network inhibition [6] 3.96%

O=C(Nc1ccc(Cl)cc1)c1ccncc1
inactive: growth inhibition [1] -11.5% | growth inhibition [2] -3.32% | viability increase [3] 0.18% | viability [4] 106% | inhibition [5] 1.14% | RAM network inhibition [6] 6.15%

CCOC(=O)C1(c2csc(N)n2)COC(=O)C1 (centres undefined)
inactive: growth inhibition [1] -11.9% | growth inhibition [2] 0.175% | viability increase [3] -0.78% | viability [4] 96.8% | inhibition [5] 2.44% | RAM network inhibition [6] 2.75%

COc1ccccc1N1CCN(CC(=O)Nc2cc(C)nn2-c2nc(C)cc(C)n2)CC1
inactive: growth inhibition [1] -5.77% | growth inhibition [2] -18.8% | viability increase [3] -7.06% | inhibition [5] 1.77% | RAM network inhibition [6] 6.51%
active: viability [4] 19.6%

COCCn1c(=O)[nH]c2cc(C(=O)NCCN3CCN(c4ccccc4F)CC3)ccc2c1=O
inactive: growth inhibition [1] 0.575% | growth inhibition [2] 4.3% | viability increase [3] -1.27% | viability [4] 94.3% | inhibition [5] 1.31% | RAM network inhibition [6] 9.5%

Cn1c(Cn2c(=O)sc3ccccc32)nnc1SCc1ccc(F)cc1
active: viability [4] 23.7% | RAM network inhibition [6] 16.2%
inactive: growth inhibition [1] -7.12% | growth inhibition [2] -5.41% | viability increase [3] -4.85% | inhibition [5] 2.8%

CCC(=O)N1CCc2cc(Br)cc(S(=O)(=O)CCC(=O)NCc3ccco3)c21
inactive: growth inhibition [1] -26.8% | growth inhibition [2] 0.16% | viability increase [3] -4.1% | viability [4] 94.9% | inhibition [5] 2.91% | RAM network inhibition [6] 4.36%

COc1ccc(Cn2c(=O)n(Cc3ccco3)c(=N)c3c4c(sc32)COC(C)(C)C4)cc1
inactive: growth inhibition [1] -17.7% | growth inhibition [2] -5.45% | viability increase [3] -5.35% | viability [4] 66.2% | inhibition [5] 0.42% | RAM network inhibition [6] 2.55%

C[C@@H](NC(=O)c1coc(=O)c(Br)c1)c1ccccc1
inactive: growth inhibition [1] -24.5% | growth inhibition [2] 3.37% | viability increase [3] -8.28% | viability [4] 63.7% | inhibition [5] 3.79% | RAM network inhibition [6] 7.48%

Cc1ccc(S(=O)(=O)N2CCC(C(=O)N[C@@H](C)C(=O)NCC3CCCO3)CC2)cc1 (some centres undefined)
inactive: growth inhibition [1] -19.6% | growth inhibition [2] -9.68% | viability increase [3] -2.65% | viability [4] 97% | inhibition [5] 2.1% | RAM network inhibition [6] -0.73%

CCOC(=O)N1CCN(c2nc(SC)nc3sc4c(c23)CC(C)(C)OC4)CC1
inactive: growth inhibition [1] 2.38% | growth inhibition [2] -0.985% | viability increase [3] -5.82% | viability [4] 87.5% | inhibition [5] 0.54% | RAM network inhibition [6] 9.5%

Clc1nc2sccn2c1/C=N/n1cnc2ccccc21
inactive: growth inhibition [1] 19.9% | growth inhibition [2] 33.8% | viability increase [3] -6.14% | viability [4] 94.7% | inhibition [5] 0.675% | RAM network inhibition [6] 2.34%

Cc1cc2cc(CN(Cc3ccc4c(c3)OCO4)C(=O)c3cnccn3)c3nnnn3c2cc1C
inactive: growth inhibition [1] -6.95% | growth inhibition [2] 6.71% | viability increase [3] -5.49% | viability [4] 87.2% | inhibition [5] 2.06% | RAM network inhibition [6] 5.81%

CN(C)/C=C1/Sc2ccccc2C1=O
inactive: growth inhibition [1] -13.4% | growth inhibition [2] 10% | viability increase [3] -3.51% | viability [4] 103% | inhibition [5] 1.11% | RAM network inhibition [6] -0.73%

CCC1(C)Cc2c(sc3c2c2ncnn2c2nnc(SCC(=O)NCc4ccco4)n32)CO1 (centres undefined)
inactive: growth inhibition [1] -19.2% | growth inhibition [2] -5.88% | viability increase [3] -7.33% | viability [4] 58.1% | inhibition [5] 0.815% | RAM network inhibition [6] 1.87%

Cc1ccc2nc(NC3=NCN(Cc4ccco4)CN3)nc(C)c2c1
inactive: growth inhibition [1] -1.68% | growth inhibition [2] -0.67% | viability increase [3] -7.05% | viability [4] 27.2% | inhibition [5] -0.585% | RAM network inhibition [6] -1.94%

Cc1nn(CC(=O)Nc2cccnc2N2CCOCC2)c(=O)c2ccccc12
inactive: growth inhibition [1] -23.7% | growth inhibition [2] 1.05% | viability increase [3] -2.18% | viability [4] 95% | inhibition [5] 1.22% | RAM network inhibition [6] 1.71%

Cc1cc(NC(=O)Cn2c(=O)n(Cc3ccccc3)c(=O)c3ccccc32)no1
inactive: growth inhibition [1] -5.91% | growth inhibition [2] -24.7% | viability increase [3] -5.98% | viability [4] 51.5% | inhibition [5] 1.32% | RAM network inhibition [6] 6.47%

CCOCCCNC(=O)C1CCC(CNS(=O)(=O)c2ccc(F)cc2)CC1 (centres undefined)
inactive: growth inhibition [1] -7.63% | growth inhibition [2] 6.36% | viability increase [3] -2.28% | viability [4] 95.5% | inhibition [5] 1.19% | RAM network inhibition [6] 7.28%

COC(=O)c1cc(=O)n(Cc2ccco2)c(=Nc2ccc(F)c(Cl)c2)s1
inactive: growth inhibition [1] -17.1% | growth inhibition [2] -11.1% | viability increase [3] -8.24% | inhibition [5] 2.19% | RAM network inhibition [6] 10.1%
active: viability [4] 9.25%

Cc1ccc(Cc2cnc(N)s2)o1
inactive: growth inhibition [1] -11.3% | growth inhibition [2] 10.1% | viability increase [3] -5.06% | viability [4] 75.9% | inhibition [5] 2.06% | RAM network inhibition [6] 5.71%

COc1cccc(C(=O)Nc2ccc(-c3nc4ccccc4o3)c(O)c2)c1
inactive: growth inhibition [1] -13.4% | growth inhibition [2] -12.1% | viability increase [3] -4.28% | viability [4] 30.4% | inhibition [5] 3.71% | RAM network inhibition [6] 3.99%

O=C(Nc1nnc(-c2ccc3c(c2)CCCC3)o1)c1ccccc1Cl
inactive: growth inhibition [1] -7.88% | growth inhibition [2] 18.4% | viability increase [3] -4.31% | viability [4] 34.6% | inhibition [5] 2.51% | RAM network inhibition [6] 4.48%

CCC(=O)NC(C)c1nc2ccccc2n1C (centres undefined)
inactive: growth inhibition [1] -9.66% | growth inhibition [2] -2.13% | viability increase [3] -1.61% | viability [4] 102% | inhibition [5] 1.37% | RAM network inhibition [6] 7.64%

O=C(Nc1nn[nH]n1)c1cccc(Oc2ccccc2)c1
inactive: growth inhibition [1] -18.5% | growth inhibition [2] 8.51% | viability increase [3] -0.81% | viability [4] 96.5% | inhibition [5] 3.22% | RAM network inhibition [6] 7.27%
